Sampled rows, rich in hits. Any-hit rate of the full collection: about 2.6%.
SENP1 inh = human SENP1 catalytic domain inhibitors, primary screen, biochemical, FRET, uHTS | inhibition, % at 10 µM | recombinant SENP1 catalytic domain, CyPet-SUMO1-YPet FRET cleavage | Sentrin-specific protease 1 (Homo sapiens), Q9P0U3 | AID 624204, 2012 | actives 0.21% (n = 360,000);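 active = inhibition at least 30% at 10 µM, raw YFP signal under a set limit, fluorescence ratio 0.5 to 1.5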;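 note: 0% = enzyme with DMSO and 100% = no enzyme wells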
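Assay system: hSENP1 catalytic domain, recombinant. Amount: SENP1 enzyme, 20 pM final. Schedule: 50 min reaction, RT, dark. Technique: FRET, CFP and YFP emission. Control set: no-enzyme wells low, DMSO-plus-enzyme wells high control.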
SENP7 inh = SENP7 protease inhibitors, primary screen, biochemical, luminescence, uHTS | recombinant SENP7, Z-RLRGG-aminoluciferin luminescence, 40 min | inhibition, % at 5 µM | actives 1.5% (n = 330,000) | AID 434973, 2010;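 active = inhibition above about 50% at the single test dose, limit read from the data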;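 note: plate controls were DMSO with enzyme for no effect and no enzyme buffer wells for full effect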
SENP8 block-1 = SENP8 protease inhibitors, primary screen, biochemical, luminescence; Sentrin-specific protease 8 (Homo sapiens), Q96LD8; purified SENP8, Z-RLRGG-aminoluciferin cleavage; inhibition, % at 10 µM; actives 1.2% (n = 330,000); AID 2540, 2010; in the data active = inhibition above about 50%
SENP8 block-2 = human SENP8 protease inhibitors, primary screen, biochemical, fluorescence, Nedd8 protein substrate, uHTS; recombinant SENP8; inhibition, % at 20 µM; actives 0.64% (n = 360,000); AID 602440, 2012; in the data active = inhibition mostly above about 40%, no sharp cut-off; inactive = mostly below about 27%
Platelet DG rel = inhibitors of platelet dense granule secretion, primary screen, cell-based, MLPCN, human platelets | human platelet-rich plasma, SFLLRN dense granule ATP release, luminescence | inhibition, %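 (compounds screened at 7.5 µM in platelet-rich plasma)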 | actives 0.22% (n = 300,000) | AID 1663, 2009;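 active = mean replicate score, as percent of positive control, at or above 50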
SENP6 block = SENP6 protease inhibitors, primary screen, biochemical, luminescence, uHTS | inhibition, % at 10 µM | Recombinant SENP6 catalytic domain, aminoluciferin luminescence | Sentrin-specific protease 6 (Homo sapiens), Q9GZR1 | actives 1.8% (n = 330,000);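 active = inhibition above about 50% at the single tested dose, limit read from the data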;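 note: plate controls were DMSO wells with enzyme for no effect and DMSO wells lacking enzyme for full effect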
Target sequence (Q9GZR1 628-1112 limits assumed): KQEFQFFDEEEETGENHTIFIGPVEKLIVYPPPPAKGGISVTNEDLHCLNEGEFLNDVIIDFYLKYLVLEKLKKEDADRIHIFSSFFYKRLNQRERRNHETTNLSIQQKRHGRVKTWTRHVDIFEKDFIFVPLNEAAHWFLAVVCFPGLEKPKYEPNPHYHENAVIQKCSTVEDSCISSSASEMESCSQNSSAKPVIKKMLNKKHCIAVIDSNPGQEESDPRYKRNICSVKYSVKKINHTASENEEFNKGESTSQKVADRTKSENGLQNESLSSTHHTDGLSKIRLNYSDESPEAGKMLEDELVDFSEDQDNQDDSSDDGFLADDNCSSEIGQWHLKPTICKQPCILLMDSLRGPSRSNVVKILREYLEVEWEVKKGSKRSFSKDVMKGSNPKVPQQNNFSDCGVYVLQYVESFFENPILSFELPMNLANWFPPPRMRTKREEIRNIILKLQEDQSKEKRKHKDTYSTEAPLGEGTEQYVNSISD
SENP8 conf = SENP8 protease inhibitors, retest, confirmation, biochemical, luminescence, single concentration; AID 488912, 2010; actives 40% (n = 6,200); Recombinant SENP8, Z-RLRGG-aminoluciferin luminescence, 60 min; shares compounds with SENP7 inh; inhibition, % at 12.5 µM;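 active = mean inhibition across replicates above about 50%, limit read from the data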
SENP6 confirm = SENP6 protease inhibitors, confirmation, biochemical, luminescence, single concentration; shares compounds with SENP7 inh; recombinant SENP6, Z-RLRGG-aminoluciferin luminescence; inhibition, % at 12.5 µM; actives 58% (n = 6,200); AID 488915, 2010
SENP7 conf = SENP7 protease inhibitors, retest, confirmation, biochemical, luminescence, single concentration. shares compounds with SENP7 inh. recombinant SENP7, Z-RLRGG-aminoluciferin luminescence, 40 min. inhibition, % at 12.5 µM. actives 69% (n = 6,200). AID 488917, 2010
Casp3 select = caspase-3 protease inhibitors, confirmation, selectivity assay for SENP inhibitor project, biochemical, single concentration | inhibition, % at 12.5 µM | purified caspase-3, Z-DEVD-aminoluciferin luminescence, 60 min | shares compounds with SENP7 inh | actives 60% (n = 6,200) | AID 488918, 2010;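 active = mean inhibition above about 50%, limit read from the data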;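 note: plate controls were enzyme with DMSO for no effect and wells without caspase-3 for full effect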
Target sequence (P42574 28-227 limits assumed): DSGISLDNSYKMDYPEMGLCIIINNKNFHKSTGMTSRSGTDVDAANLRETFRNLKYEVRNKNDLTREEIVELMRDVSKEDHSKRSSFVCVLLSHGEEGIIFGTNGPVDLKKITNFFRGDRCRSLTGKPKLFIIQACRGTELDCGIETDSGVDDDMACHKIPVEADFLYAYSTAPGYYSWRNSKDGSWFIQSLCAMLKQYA
SENP luc ctr = counter-screen for SENP inhibitors: luminescence interference. shares compounds with SENP7 inh. Pre-incubated SENP8/Z-RLRGG-aminoluciferin, luciferase luminescence interference. inhibition, % at 12.5 µM. actives 39% (n = 6,200). AID 488919;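 active = mean inhibition above about 50% when retested at one dose, limit read from the data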;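 note: plate controls were DMSO wells with completed reaction for no effect and substrate without enzyme for full effect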
The depositor's hits bear a star; · = no result given.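 Rule for the calls, unless noted: active = mean inhibition above about 50% in the one-dose retest (limit read from the data); inactive = the rest.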

SMILES | SENP1 inh | SENP7 inh | SENP8 block-1 | SENP8 block-2 | Platelet DG rel | SENP6 block | SENP8 conf | SENP6 confirm | SENP7 conf | Casp3 select | SENP luc ctr
O=C1Nc2ccccc2Oc2cc([N+](=O)[O-])ccc21 | 23 | 9 | 6 | 19 | 7 | 21 | · | · | · | · | ·
Brc1ccc(/C=N/Nc2nc3ccccc3o2)cc1 | 2 | 55* | 9 | -33 | 1 | 23 | 22 | 18 | 32 | 26 | 41
Cc1ccc(S(=O)(=O)NCCC(=O)OCC(=O)Nc2cccc(Cl)c2)cc1 | 1 | -4 | 5 | 11 | · | 6 | · | · | · | · | ·
Cc1ccc(C(=O)Nc2nc3ccccc3[nH]2)cc1 | 4 | 97* | 93* | -3 | 16 | 93* | 10 | 8 | -4 | 48 | 10
CC(C)COc1ccc(-c2nnc(-c3ccncc3)o2)cc1 | 2 | 57* | 27 | -316 | 8 | 66* | 25 | 31 | 41 | 46 | 30
COc1cc(SC)ccc1C(=O)NNC(=O)c1cc(C)oc1C | 2 | 98* | 94* | -4 | 58* | 98* | 98* | 99* | 103* | 98* | 93*
Cc1cc(C)cc(NC(=S)Nc2cccc3ccccc23)c1 | -14 | 26 | 59* | -391 | 3 | 71* | -3 | 2 | 1 | 6 | 7
O=C(CSc1ncccn1)N1CCN(C(=O)CSc2ncccn2)CC1 | 1 | -1 | -1 | 14 | -2 | -5 | · | · | · | · | ·
O=C(NCC(=O)N1CCN(Cc2ccc3c(c2)OCO3)CC1)c1ccccc1F | 0 | -1 | -3 | 7 | · | 14 | · | · | · | · | ·
Cc1cccc(NC(=O)c2onc3c2CCCC3)n1 | -1 | 97* | 93* | 4 | 21 | 95* | 96* | 98* | 102* | 98* | 96*
O=c1c2c([nH]c3ccccc13)CCCCC2 | 3 | 2 | -6 | 2 | -2 | 82* | 10 | 2 | -4 | -7 | -8
N#Cc1c(/N=C/c2cc(Br)cs2)sc2c1CCC2 | -5 | 8 | -13 | 12 | 2 | -17 | · | · | · | · | ·
CCN(c1ccccc1)P(=O)(Nc1ccccc1)Nc1ccccc1 | 1 | 1 | 3 | 14 | -1 | -20 | · | · | · | · | ·
COc1ccc(/C=N/NC(=O)c2[nH]ncc2Br)c(OC)c1 | 4 | 87* | 75* | -28 | 20 | 82* | 80* | 81* | 97* | 93* | 9
CN(C1=C(NC(=O)c2ccccc2)C(=O)c2ccccc2C1=O)C1CCS(=O)(=O)C1 (stereo not given) | 12 | 53* | 60* | 64* | -7 | 95* | 70* | 87* | 57* | 75* | 0
Cc1cccc(C(=O)O/N=C/c2ccc(Br)cc2)c1 | 2 | 62* | 61* | 6 | 1 | 68* | 50 | 74* | 88* | 61* | 34
O=C(C[C@@H]1C[C@H]2c3cc(NC(=O)NC4CCCCC4)ccc3O[C@H]2[C@H](CO)O1)NC1CCCCC1 | -1 | · | · | 19 | · | · | · | · | · | · | ·
O=c1c2cc(F)ccc2sn1-c1ccc(F)cc1 | 0 | 44 | 88* | 7 | · | 93* | 92* | 93* | 100* | 92* | 86*
Cc1ccc(NC(=O)CCC(=O)NNC(=O)c2ccccc2Cl)c(C)c1 | 1 | -3 | -2 | 14 | -1 | -8 | · | · | · | · | ·
C#CCOCCOCCOCCNc1nc(N2CCN(C(=O)[C@H](Cc3ccc(O)cc3)n3cc([C@@H](N)CC(C)C)nn3)CC2)nc(N2CCN(C(=O)[C@H](Cc3ccc(O)cc3)n3cc([C@@H](N)CC(C)C)nn3)CC2)n1 | · | 3 | 1 | · | 0 | -13 | · | · | · | · | ·
CC(C)Oc1ccc(C(=O)Nc2ccc([N+](=O)[O-])cc2)cc1 | 1 | 86* | 26 | 35 | 25 | 61* | 19 | 28 | 15 | 23 | -1
CCOC(=O)CC1C(=O)NCCN1c1nc2ccc(C)cn2c(=O)c1/C=C1\SC(=S)N(C(C)CC)C1=O (stereo not given) | · | -1 | 6 | · | -9 | -10 | · | · | · | · | ·
CC(=O)c1sc(NC(=O)c2cccs2)nc1C | -2 | 62* | 45 | -24 | 15 | 62* | 14 | 52* | 81* | 84* | 3
COc1ccc2oc(=O)c(-c3nc(C)cs3)cc2c1 | -28 | 92* | 75* | -294 | · | 48 | -11 | 21 | 24 | 32 | 12
CCCC#Cc1ccc2c(c1)COc1c3ccccc3nn1-2 | 2 | 73* | 89* | 8 | -2 | 92* | 53* | 70* | 90* | 86* | 28
SMILES | SENP1 inh | SENP7 inh | SENP8 block-1 | SENP8 block-2 | Platelet DG rel | SENP6 block | SENP8 conf | SENP6 confirm | SENP7 conf | Casp3 select | SENP luc ctr
Brc1ccc(-c2ncc(-c3ccccc3)cn2)cc1 | 4 | 74* | 20 | 18 | 2 | 7 | 11 | 12 | -6 | -3 | -2
Cc1nc2ccc(NC(=O)c3sccc3C)cc2s1 | -1 | 69* | 60* | 16 | 10 | 85* | 71* | 71* | 90* | 81* | 73*
O=C(O)c1cccc(Nc2ncnc3ccccc23)c1 | 0 | -3 | 59* | -6 | 3 | 68* | 70* | 64* | 85* | 36 | 68*
COc1ccc(C(=O)Nc2cccc(C)c2)cc1 | 3 | 90* | 78* | 16 | 56* | 92* | 84* | 86* | 99* | 92* | 85*
COc1cccc(C(=O)Nc2ccc3nc4n(c(=O)c3c2)CCCC4)c1 | 2 | 45 | 22 | 14 | 11 | 53* | 25 | 23 | 71* | 73* | 46
Cc1ccc(-c2csc(C(C)(O)c3ccc(F)c(F)c3)n2)cc1C (stereo not given) | 0 | · | · | 1 | · | · | · | · | · | · | ·
CC(NC(=O)COc1cccc(Br)c1)C(=O)O (stereo not given) | 0 | -3 | -10 | 12 | -6 | -8 | · | · | · | · | ·

From PubChem
